Assay results taken from ChEMBL document CHEMBL4825730, “Discovery of a First-in-Class Inhibitor of the PRMT5-Substrate Adaptor Interaction” (J Med Chem, 2021).
≈ marks a conversion by molar mass, not a printed value. Calls of active or inactive are those of the source. The rule behind the calls is not given here.

Columns and labels:
[1] = biological target: PRMT5/MEP50 complex (Homo sapiens, UniProt O14744); assay: Displacement of fluorophore-labeled RIOK1 from human PRMT5/WDR77 hetero octameric complex expressed in Sf9 cells by competition fluorescence polarization (FP) assay
[2] = Solubility in PBS buffer; type: physicochemical
[3] = biological target: T1, Protein arginine N-methyltransferase 5 (Homo sapiens, UniProt O14744); assay: Covalent inhibition of human PRMT5 assessed as initial binding constant by LC-MS analysis
[4] = Stability in human plasma assessed as compound remaining relative to control; type: ADME, cell-free
[5] = Stability in mouse plasma assessed as compound remaining relative to control; type: ADME, cell-free
[6] = Displacement of fluorophore-labeled RIOK1 from human PRMT5 C278A mutant/WDR77 hetero octameric complex expressed in Sf9 cells by competition fluorescence polarization (FP) assay
Outline: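 Competition FP with Sf9-expressed untagged PRMT5:WDR77 (WT or C278A) at 200 nM protomer and 10 nM fluorophore-labeled RIOK1 PBM peptide probe. […] Incubated at RT, read at 40 min, 8-point dose range, triplicate. Normalized to DMSO (100) and unlabeled peptide control at 20 μM (0).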

[7] = system: Protein arginine N-methyltransferase 5 (Homo sapiens), O14744 [C278A]; assay: Binding affinity to human PRMT5 C278A mutant assessed as increase in protein mass by deconvoluted mass spectra analysis
Outline: (§1)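 Purified untagged PRMT5:WDR77 (Sf9 co-expressed) exchanged into 10 mM HEPES 7.4, 150 mM NaCl, 1 mM TCEP. Protein diluted to 10 μM; 10 μL protein plus 1 μL compound (0.5 mM stock in DMSO) or DMSO in 90 μL buffer, 4 h at RT. Intact mass by LC-ToF on C4 column at 80 °C, positive ESI, spectra deconvoluted by MaxEnt1.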

[8] = biological target: PRMT5/MEP50 complex (Homo sapiens) (UniProt O14744+Q9BQA1); assay: Displacement of full-length pICIn protein from human PRMT5/WDR77 hetero octameric complex at 2 uM pretreated by SPR competition assay
[9] = biological target: Methylosome protein WDR77 (Homo sapiens) (UniProt Q9BQA1); assay: Binding affinity to human wild type WDR77 assessed as increase in protein mass by deconvoluted mass spectra analysis; outline: as §1
[10] = biological target: T1, Protein arginine N-methyltransferase 5; assay: Binding affinity to human wild type PRMT5 assessed as increase in protein mass by deconvoluted mass spectra analysis; outline: as §1
[11] = biological target: T1, Protein arginine N-methyltransferase 5; assay: Covalent inhibition of human PRMT5 assessed as Kinact/Ki ratio by LC-MS analysis
[12] = biological target: T1, Protein arginine N-methyltransferase 5; assay: Covalent inhibition of human PRMT5 assessed maximum potential inactivation rate by LC-MS analysis
[13] = Disruption of human N-terminal SmBiT peptide-tagged PRMT5/N-terminal LgBiT tagged RIOK1 complex expressed in intact HEK293T cells measured after 40 mins by NanoBiT assay; type: cell-based; settings: HEK-293T

Chain of PRMT5/MEP50 complex (O14744 whole entry): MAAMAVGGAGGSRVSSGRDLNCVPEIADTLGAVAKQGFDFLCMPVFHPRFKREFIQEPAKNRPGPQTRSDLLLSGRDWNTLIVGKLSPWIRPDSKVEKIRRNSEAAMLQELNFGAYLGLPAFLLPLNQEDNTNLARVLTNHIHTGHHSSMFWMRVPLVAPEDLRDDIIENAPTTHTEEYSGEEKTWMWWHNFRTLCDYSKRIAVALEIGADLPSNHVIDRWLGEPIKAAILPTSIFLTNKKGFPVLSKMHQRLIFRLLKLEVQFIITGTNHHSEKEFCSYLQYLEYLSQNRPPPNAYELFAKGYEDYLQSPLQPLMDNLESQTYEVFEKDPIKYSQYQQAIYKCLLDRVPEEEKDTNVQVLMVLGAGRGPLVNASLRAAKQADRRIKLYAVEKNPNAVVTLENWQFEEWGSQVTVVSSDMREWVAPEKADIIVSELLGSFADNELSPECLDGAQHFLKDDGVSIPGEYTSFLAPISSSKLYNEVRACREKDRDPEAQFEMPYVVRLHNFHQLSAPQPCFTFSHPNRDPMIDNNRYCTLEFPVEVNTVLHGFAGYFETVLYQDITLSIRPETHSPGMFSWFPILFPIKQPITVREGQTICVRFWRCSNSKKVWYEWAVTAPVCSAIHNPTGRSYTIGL
Chain of PRMT5/MEP50 complex (Q9BQA1 whole entry, further chain): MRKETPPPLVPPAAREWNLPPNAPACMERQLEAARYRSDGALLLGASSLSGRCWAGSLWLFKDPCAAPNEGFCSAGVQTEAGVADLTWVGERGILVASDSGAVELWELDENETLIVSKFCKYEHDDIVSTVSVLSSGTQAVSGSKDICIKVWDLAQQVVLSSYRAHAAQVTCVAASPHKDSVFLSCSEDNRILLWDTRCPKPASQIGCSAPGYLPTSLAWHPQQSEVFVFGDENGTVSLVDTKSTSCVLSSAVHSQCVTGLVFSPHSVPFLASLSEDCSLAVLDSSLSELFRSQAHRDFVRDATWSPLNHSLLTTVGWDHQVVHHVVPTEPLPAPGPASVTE
T1 sequence (O14744 whole entry): as the sequence (O14744 whole entry) above
Chain of Protein arginine N-methyltransferase 5 (Homo sapiens), O14744 [C278A] (O14744 whole entry C278A): as the sequence (O14744 whole entry) above, with C278A counted along it
Chain of Methylosome protein WDR77 (Homo sapiens) (Q9BQA1 whole entry): as the sequence (Q9BQA1 whole entry, further chain) above

SMILES | IC50 [1] | solubility [2] | Stabilty [4] | Stabilty [5] | further results
Cc1cc(NC(=O)Cn2ncc(Cl)c(Cl)c2=O)cc(S(=O)(=O)NCCc2ccccn2)c1C | 2.5 µM | 3.7 µM (≈ 1.89 µg/mL) | – | – | –
Cc1ccc(NC(=O)C(C)n2ncc(Cl)c(C)c2=O)cc1S(=O)(=O)NCCc1ccccn1 (racemic) | > 200 µM | – | – | – | –
Cc1ccc(NC(=O)Cn2ncc(F)cc2=O)cc1S(=O)(=O)NCCc1ccccn1 | 35.6 µM | – | – | – | Ki [3]: 58 µM
CCc1ccc(NC(=O)Cn2ncc(Cl)c(Cl)c2=O)cc1S(=O)(=O)NCCc1ccccn1 | 4.2 µM | 12 µM (≈ 6.12 µg/mL) | – | – | –
Cc1ccc(N(C)C(=O)Cn2ncc(Cl)c(Cl)c2=O)cc1S(=O)(=O)NCCc1ccccn1 | > 200 µM | 86 µM (≈ 43.9 µg/mL) | 89% | 86% | –
Cc1ccc(NC(=O)Cn2ncc(Cl)c(Cl)c2=O)cc1S(=O)(=O)N1CCCCC1 | 12.7 µM | 0.8 µM (≈ 0.367 µg/mL) | – | – | –
Cc1ccc(NC(=O)Cn2ncc(Cl)c(Cl)c2=O)cc1S(=O)(=O)NCCc1ccccn1 | 2.2 µM | – | – | – | IC50 [6]: > 100 µM; Activity [7]: inactive; Activity [8]: Active; Activity [9]: inactive; Activity [10]: Active; Ki [3]: 8 µM
Cc1ncc(NC(=O)Cn2ncc(Cl)c(Cl)c2=O)cc1S(=O)(=O)N1CCCN(C)CC1 | > 200 µM | 96 µM (≈ 47 µg/mL) | 70% | 3% | –
Cc1ccc(NC(=O)Cn2ncc(F)c(C)c2=O)cc1S(=O)(=O)NCCc1ccccn1 | 72.1 µM | – | – | – | –
Nc1nc2cc(CC[C@H]3C[C@@H](n4ccc5c(N)ncnc54)[C@H](O)[C@@H]3O)ccc2cc1Br [ONAMETOSTAT] | – | 7 µM (≈ 3.38 µg/mL) | – | – | –
Cc1cc(C)c(S(=O)(=O)NCCc2ccccn2)cc1NC(=O)Cn1ncc(Cl)c(Cl)c1=O | 6.1 µM | 14 µM (≈ 7.15 µg/mL) | – | – | –
Cc1ccc(NC(=O)[C@H](C)n2ncc(Cl)c(Cl)c2=O)cc1S(=O)(=O)NCCc1ccccn1 | 0.3 µM | 64 µM (≈ 32.7 µg/mL) | 92% | 92% | Ratio [11]: 14600 M⁻¹ s⁻¹; Ki [3]: 2 µM; Kinact [12]: 1.95 min⁻¹
Cc1ccc(N(C)C(=O)[C@H](C)n2ncc(Cl)cc2=O)cc1S(=O)(=O)NCCc1ccccn1 | > 200 µM | 114 µM (≈ 55.9 µg/mL) | – | – | –
Cc1ccc(NC(=O)Cn2ncc(Cl)c(Cl)c2=O)nc1S(=O)(=O)NCCc1ccccn1 | 4.5 µM | 5 µM (≈ 2.49 µg/mL) | 96% | 75% | –
O=C(Cn1ncc(Cl)c(Cl)c1=O)Nc1cccc(S(=O)(=O)NCCc2ccccn2)c1 | 19.2 µM | 19 µM (≈ 9.16 µg/mL) | – | – | –
Cc1ccc(NC(=O)Cn2ncc(Cl)c(Cl)c2=O)cc1S(=O)(=O)N1CCN(C)CC1 | 10.1 µM | 89 µM (≈ 42.2 µg/mL) | 72% | 0% | –
O=C(NC[C@H](O)CN1CCc2ccccc2C1)c1cc(NC2COC2)ncn1 | – | 101 µM (≈ 38.7 µg/mL) | – | – | –
COc1ccc(NC(=O)Cn2ncc(Cl)c(Cl)c2=O)cc1S(=O)(=O)NCCc1ccccn1 | 23.3 µM | 96 µM (≈ 49.2 µg/mL) | – | – | –
Cc1ccc(NC(=O)Cn2ncc(Cl)c(Cl)c2=O)cc1S(=O)(=O)NCCc1ccncc1 | 2.5 µM | 93 µM (≈ 46.2 µg/mL) | 92% | 2% | –
Cc1ccc(NC(=O)Cn2ncc(Cl)cc2=O)cc1S(=O)(=O)NCCc1ccccn1 | 72.9 µM | – | – | – | Ki [3]: 36 µM
Cc1ccc(NC(=O)Cn2ncc(Cl)c(Cl)c2=O)cc1S(=O)(=O)N1CCCN(C)CC1 | 5.4 µM | 98 µM (≈ 47.9 µg/mL) | 84% | 0% | –
Cc1ccc(NC(=O)[C@@H](C)n2ncc(Cl)c(Cl)c2=O)cc1S(=O)(=O)NCCc1ccccn1 | 55.4 µM | 70 µM (≈ 35.7 µg/mL) | 95% | 97% | Ratio [11]: 226 M⁻¹ s⁻¹; Ki [3]: 78 µM; Kinact [12]: 1.05 min⁻¹
CN(C)S(=O)(=O)N1CCCC(NC(=O)Cn2ncc(Cl)c(Cl)c2=O)C1 (stereo not given) | > 200 µM | 98 µM (≈ 40.4 µg/mL) | – | – | –
Cc1ccc(NC(=O)Cn2ncc(Cl)c(Cl)c2=O)cc1S(=O)(=O)NCCc1cccnc1 | 4.6 µM | 88 µM (≈ 43.7 µg/mL) | 100% | 21% | –
Cc1ccc(NC(=O)Cn2nccc(Cl)c2=O)cc1S(=O)(=O)NCCc1ccccn1 | > 200 µM | – | – | – | IC50 [13]: > 100 µM
Cc1cnc(NC(=O)Cn2ncc(Cl)c(Cl)c2=O)cc1S(=O)(=O)N(C)C | – | 7.6 µM (≈ 3.19 µg/mL) | – | – | –
Cc1ccc(NC(=O)Cn2ncc(F)c(Cl)c2=O)cc1S(=O)(=O)NCCc1ccccn1 | 0.37 µM | – | – | – | –
Cc1ccc(NC(=O)Cn2ncc(Cl)c(Cl)c2=O)cc1S(=O)(=O)N(C)C | 14.1 µM | – | – | – | –
Cc1ccc(NC(=O)Cn2ncc(Cl)c(Cl)c2=O)c(C)c1S(=O)(=O)NCCc1ccccn1 | 39 µM | 7.8 µM (≈ 3.98 µg/mL) | – | – | –
